{
  "source": "ChEMBL document CHEMBL1641489",
  "about": "“Syntheses, structures and antibiotic activities of LpxC inhibitors based on the diacetylene scaffold” (Bioorg Med Chem, 2011)",
  "key": {"[1]": {"system": "Pseudomonas aeruginosa", "test": "Antibacterial activity against Pseudomonas aeruginosa PAO1 by NCCLS assay", "assay_type": "functional", "outline": "(§1)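 Broth microdilution MIC per NCCLS protocol, adapted to 96-well format in LB medium containing 5% DMSO; MIC taken as lowest concentration inhibiting bacterial growth.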"}, "[2]": {"system": "Escherichia coli", "test": "Antibacterial activity against Escherichia coli W3110 by NCCLS assay", "assay_type": "functional", "outline": "as §1"}, "[3]": {"system": "Escherichia coli", "test": "Antibacterial activity against Escherichia coli W3110PA replaced with Pseudomonas aeruginosa lpxC gene by NCCLS assay", "assay_type": "functional", "outline": "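MIC by the NCCLS protocol in LB medium with 5% DMSO. Strain: W3110 with chromosomal lpxC swapped for P. aeruginosa lpxC. The swap was made by λ-red recombination in DY330 and moved into W3110 by P1vir transduction, selecting on LB/agar with 15 μg/mL L-161,240 and 10 mM sodium citrate.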"}, "[4]": {"target": "T1, UDP-3-O-acyl-N-acetylglucosamine deacetylase (Escherichia coli K-12, UniProt P0A725)", "T1 sequence (P0A725 whole entry)": "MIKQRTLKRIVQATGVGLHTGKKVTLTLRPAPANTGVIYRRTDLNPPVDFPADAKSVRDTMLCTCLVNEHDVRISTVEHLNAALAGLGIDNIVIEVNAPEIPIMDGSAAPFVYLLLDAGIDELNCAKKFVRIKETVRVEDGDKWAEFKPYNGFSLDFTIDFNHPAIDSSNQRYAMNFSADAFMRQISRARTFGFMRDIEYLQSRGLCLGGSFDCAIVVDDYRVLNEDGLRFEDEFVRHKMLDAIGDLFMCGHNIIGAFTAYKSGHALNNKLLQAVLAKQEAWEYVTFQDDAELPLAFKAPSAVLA", "test": "Inhibition of Escherichia coli LpxC"}, "[5]": {"system": "Escherichia coli", "test": "Antibacterial activity against Escherichia coli W3110RL replaced with Rhizobium leguminosarum lpxC gene by NCCLS assay", "assay_type": "functional", "outline": "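MIC by the NCCLS protocol in LB medium with 5% DMSO. Strain: E. coli with native lpxC replaced by the R. leguminosarum gene.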"}},
  "data": [
    {"smiles": "C[C@@H](O)[C@H](NC(=O)c1ccc(C#CC#Cc2ccccc2)cc1)C(=O)NO", "values": [
      {"measurement": "MIC", "setting": "[1]", "value": 0.7, "unit": "µg/mL"},
      {"measurement": "MIC", "setting": "[2]", "value": 0.05, "unit": "µg/mL"},
      {"measurement": "MIC", "setting": "[3]", "value": 0.7, "unit": "µg/mL"},
      {"measurement": "Ki", "setting": "[4]; read-out: Ki", "value": 0.18, "unit": "nM"},
      {"measurement": "Ki", "setting": "[4]; read-out: Ki(app)", "value": 0.55, "unit": "nM"},
      {"measurement": "MIC", "setting": "[5]", "value": 6.3, "unit": "µg/mL"}
    ]},
    {"smiles": "C[C@@H](O)[C@H](NC(=O)c1ccc(C#CC#Cc2ccc(N)cc2)cc1)C(=O)NO", "values": [
      {"measurement": "MIC", "setting": "[1]", "value": 0.5, "unit": "µg/mL"},
      {"measurement": "MIC", "setting": "[2]", "value": 0.03, "unit": "µg/mL"},
      {"measurement": "MIC", "setting": "[3]", "value": 0.5, "unit": "µg/mL"},
      {"measurement": "MIC", "setting": "[5]", "value": 3.9, "unit": "µg/mL"}
    ]},
    {"smiles": "C[C@@H](O)[C@H](NC(=O)c1ccc(C#CC#Cc2cccc(N)c2)cc1)C(=O)NO", "values": [
      {"measurement": "MIC", "setting": "[1]", "value": 1.3, "unit": "µg/mL"},
      {"measurement": "MIC", "setting": "[2]", "value": 0.06, "unit": "µg/mL"},
      {"measurement": "MIC", "setting": "[3]", "value": 1.3, "unit": "µg/mL"},
      {"measurement": "MIC", "setting": "[5]", "value": 6.3, "unit": "µg/mL"}
    ]},
    {"smiles": "C[C@@H](O)[C@H](NC(=O)c1ccc(C#CC#Cc2ccccc2N)cc1)C(=O)NO", "values": [
      {"measurement": "MIC", "setting": "[1]", "value": 12.5, "unit": "µg/mL"},
      {"measurement": "MIC", "setting": "[2]", "value": 0.5, "unit": "µg/mL"},
      {"measurement": "MIC", "setting": "[3]", "value": 8.3, "unit": "µg/mL"},
      {"measurement": "MIC", "setting": "[5]", "value": "> 25", "unit": "µg/mL"}
    ]},
    {"smiles": "C[C@H](O)[C@H](NC(=O)c1ccc(C#CC#Cc2ccc(N)cc2)cc1)C(=O)NO", "values": [
      {"measurement": "MIC", "setting": "[1]", "value": 0.9, "unit": "µg/mL"},
      {"measurement": "MIC", "setting": "[2]", "value": 0.07, "unit": "µg/mL"},
      {"measurement": "MIC", "setting": "[3]", "value": 0.8, "unit": "µg/mL"},
      {"measurement": "MIC", "setting": "[5]", "value": 12.5, "unit": "µg/mL"}
    ]},
    {"smiles": "C[C@@H](O)[C@@H](NC(=O)c1ccc(C#CC#Cc2ccc(N)cc2)cc1)C(=O)NO", "values": [
      {"measurement": "MIC", "setting": "[1]", "value": "> 25", "unit": "µg/mL"},
      {"measurement": "MIC", "setting": "[2]", "value": 6.3, "unit": "µg/mL"},
      {"measurement": "MIC", "setting": "[3]", "value": "> 25", "unit": "µg/mL"},
      {"measurement": "MIC", "setting": "[5]", "value": "> 25", "unit": "µg/mL"}
    ]},
    {"smiles": "C[C@H](O)[C@@H](NC(=O)c1ccc(C#CC#Cc2ccc(N)cc2)cc1)C(=O)NO", "values": [
      {"measurement": "MIC", "setting": "[1]", "value": "> 25", "unit": "µg/mL"},
      {"measurement": "MIC", "setting": "[2]", "value": 3.1, "unit": "µg/mL"},
      {"measurement": "MIC", "setting": "[3]", "value": "> 25", "unit": "µg/mL"},
      {"measurement": "MIC", "setting": "[5]", "value": "> 25", "unit": "µg/mL"}
    ]},
    {"smiles": "C[C@@H](O)[C@H](NC(=O)c1ccc(C#Cc2ccc(CN3CCOCC3)cc2)cc1)C(=O)NO", "values": [
      {"measurement": "MIC", "setting": "[1]", "value": 1.6, "unit": "µg/mL"},
      {"measurement": "MIC", "setting": "[2]", "value": 0.2, "unit": "µg/mL"},
      {"measurement": "MIC", "setting": "[3]", "value": 1.3, "unit": "µg/mL"},
      {"measurement": "MIC", "setting": "[5]", "value": 125, "unit": "µg/mL"}
    ]}
  ]
}
